The values that follow come from ChEMBL document CHEMBL4261588, “Breathing new life into West Nile virus therapeutics; discovery and study of zafirlukast as an NS2B-NS3 protease inhibitor” (Eur J Med Chem, 2018).

Assay [1] deals with West Nile virus. Description: Inhibition of West Nile virus NS2B-NS3 protease at 60 uM using Mca-KKR-GDap(DNP)AK-NH2 as substrate measured every 30 secs for 20 mins by FRET assay.
Assay [2] in a line: Inhibition of West Nile virus NS2B-NS3 protease using Mca-KKR-GDap(DNP)AK-NH2 as substrate measured every 30 secs for 20 mins by FRET assay. The gist of the method: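 FRET read-out: protease cleavage of a peptide carrying a fluorophore and a quencher on either side of the cleavage site raises fluorescence in proportion to enzyme activity. IC50 is taken as the inhibitor concentration that lowers enzymatic activity by 50%.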

For assay [3], the system named is West Nile virus. Description: Inhibition of West Nile virus NS2B-NS3 protease using Mca-KKR-GDap(DNP)AK-NH2 as substrate measured every 30 secs for 5 mins in presence of Brij35 by FRET assay. The gist of the method:
(§1)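 Aggregation counter-screen run in the FRET protease assay, with inhibition followed across a range of detergent concentrations (0-0.2 %) of CHAPS and of Brij35.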

Assay [4] concerns West Nile virus. Description: Mixed inhibition of West Nile virus NS2B-NS3 protease using Mca-KKR-GDap(DNP)AK-NH2 as substrate measured every 30 secs for 10 mins by Lineweaver-burk plot analysis.
Assay [5] deals with West Nile virus. The assay is described as follows: Inhibition of West Nile virus NS2B-NS3 protease using Mca-KKR-GDap(DNP)AK-NH2 as substrate measured every 30 secs for 5 mins in presence of CHAPS by FRET assay. Put shortly: as §1

Active and inactive are the calls of the source. The rule behind the calls is not given here.

On to `COc1cc(C(=O)NS(=O)(=O)c2ccccc2C)ccc1Cc1cccc(NC(=O)OC2CCCC2)c1`, for which the inhibition (commonly the change of the read-out against control, counted positive when it falls) with West Nile virus [1] turned out to be 30%.
Still for that read-out and setting: as for `Cc1ccccc1S(=O)(=O)NC(=O)c1ccc(Cc2cn(C)c3ccc(NC(=O)OC4CCCC4)cc23)cc1`, the figure is 64%.
As to `COc1cc(C(=O)NS(=O)(=O)c2ccccc2C)ccc1Cc1cn(C)c2ccc(NC(=O)Oc3ccccc3)cc12`, in assay [2], the half-maximal inhibitory concentration (IC50) (usually the concentration at which inhibition is half-maximal) turned out to be 22 µM. In the assay on West Nile virus [1], the inhibition is 92%.
For the compound `COc1cc(C(=O)NS(=O)(=O)c2ccccc2C)ccc1Cn1ccc2cc(NC(=O)OC3CCCC3)ccc21`, the inhibition in the assay on West Nile virus [1] was found to be 79%.
`COc1cc(C(=O)NS(=O)(=O)c2ccccc2C)ccc1Cc1cn(C)c2ccc(NC(=O)OC3CCCC3)cc12` [ZAFIRLUKAST]: the inhibition entry with West Nile virus [3], in the assay on West Nile virus [4] and in the assay with West Nile virus [5] was “Active” each time. In assay [2], this compound yielded a half-inhibitory concentration (IC50) of 32 µM.
`COC(=O)c1ccc(Cc2cn(C)c3ccc(NC(=O)OC4CCCC4)cc23)c(OC)c1` showed an inhibition with West Nile virus [1] of 12%.
Still for that read-out and setting: to `COc1cc(C(=O)NCc2ccccc2)ccc1Cc1cn(C)c2ccc(NC(=O)OC3CCCC3)cc12` belongs 5%.
On the same count and under the same terms, to `CCOC(=O)Nc1ccc2c(c1)c(Cc1ccc(C(=O)NS(=O)(=O)c3ccccc3C)cc1OC)cn2C` belongs 12%; to `COc1cc(C(=O)NS(=O)(=O)c2ccccc2)ccc1Cc1cn(C)c2ccc(NC(=O)OC3CCCC3)cc12`, 81%; to `Cc1ccccc1S(=O)(=O)NC(=O)c1ccc(NC(=O)OC2CCCC2)cc1`, 4%.
On the same count and under the same terms, as for `Cn1ccc2cc(NC(=O)OC3CCCC3)ccc21`, the figure is 6%.
`COc1cc(C(=O)NS(=O)(=O)c2ccccc2C)ccc1Cc1cn(C)c2ccc(NC(=O)CC3CCCC3)cc12` displayed an inhibition in the assay on West Nile virus [1] of 33%.
On the same count and under the same terms, to `COC(=O)c1ccc(Cn2ccc3cc(NC(=O)OC4CCCC4)ccc32)c(OC)c1` belongs 5%.
